# Screens (PubChem)
# Wnt act – activators of Wnt/beta-catenin signaling. Wnt/beta-catenin reporter cell assay, activator, plate reader. activation, % at 9.35 µM. actives 1.2% (n = 300,000). AID 743398; in the data active = activation above about 30%, passing the limit was not always enough; inconclusive = no clear call, values can overlap the other calls;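 also: 0% = neutral control wells and 100% = positive control wells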
# Cneo AK release – Cryptococcus neoformans lysis via adenylate kinase release | C. neoformans lysis, adenylate kinase release luminescence, 4 h; normalised: neutral wells 0, clomiphene wells 100 | actives 0.2% (n = 360,000) | lysis activity, % at 15 µM;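 active = mean lysis activity across replicates of at least 80%, whatever share of replicates individually reach that level; inactive = mean lysis activity below 80%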
#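 Assay system: C. neoformans cells. Amount: yeast cell density of 5 × 10^6 cells/mL. Technique: AK luminescence. Buffer or medium: YPD. Times: static 4 h at 37 °C with compound, 1 h detection. Dosing: single-point compound dose. Read-out: lysis from increased AK signal.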
# MITF TRPM1 HTS – MITF TRPM1 promoter activation in melanoma cells; SK-MEL-5 TRPM1-promoter luciferase, 24 h; % of positive control, neutral wells = 0; activation, % at 12.5 µM; actives 0.75% (n = 300,000);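 active = mean activation of at least 80% with every replicate also reaching 80%; inconclusive = mean reaches 80% but some replicate falls short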;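 also: 0% = neutral control wells and 100% = parthenolide positive control wells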
# ERAP1 HTS inh – inhibitors of human ERAP1 aminopeptidase | actives 0.15% (n = 340,000) | Q9NZ08 | recombinant ERAP1, Leu-AMC fluorescence, 60 min | inhibition, % at 10.7 µM | AID 652197;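 active = mean replicate inhibition of at least 30%, or all replicates individually reaching that 30% level; inactive = mean below 30% and not every replicate reaching it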;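 also: 0% = neutral control wells and 100% = L-leucinethiol positive control wells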
# Target sequence (Q9NZ08 whole entry, looked up): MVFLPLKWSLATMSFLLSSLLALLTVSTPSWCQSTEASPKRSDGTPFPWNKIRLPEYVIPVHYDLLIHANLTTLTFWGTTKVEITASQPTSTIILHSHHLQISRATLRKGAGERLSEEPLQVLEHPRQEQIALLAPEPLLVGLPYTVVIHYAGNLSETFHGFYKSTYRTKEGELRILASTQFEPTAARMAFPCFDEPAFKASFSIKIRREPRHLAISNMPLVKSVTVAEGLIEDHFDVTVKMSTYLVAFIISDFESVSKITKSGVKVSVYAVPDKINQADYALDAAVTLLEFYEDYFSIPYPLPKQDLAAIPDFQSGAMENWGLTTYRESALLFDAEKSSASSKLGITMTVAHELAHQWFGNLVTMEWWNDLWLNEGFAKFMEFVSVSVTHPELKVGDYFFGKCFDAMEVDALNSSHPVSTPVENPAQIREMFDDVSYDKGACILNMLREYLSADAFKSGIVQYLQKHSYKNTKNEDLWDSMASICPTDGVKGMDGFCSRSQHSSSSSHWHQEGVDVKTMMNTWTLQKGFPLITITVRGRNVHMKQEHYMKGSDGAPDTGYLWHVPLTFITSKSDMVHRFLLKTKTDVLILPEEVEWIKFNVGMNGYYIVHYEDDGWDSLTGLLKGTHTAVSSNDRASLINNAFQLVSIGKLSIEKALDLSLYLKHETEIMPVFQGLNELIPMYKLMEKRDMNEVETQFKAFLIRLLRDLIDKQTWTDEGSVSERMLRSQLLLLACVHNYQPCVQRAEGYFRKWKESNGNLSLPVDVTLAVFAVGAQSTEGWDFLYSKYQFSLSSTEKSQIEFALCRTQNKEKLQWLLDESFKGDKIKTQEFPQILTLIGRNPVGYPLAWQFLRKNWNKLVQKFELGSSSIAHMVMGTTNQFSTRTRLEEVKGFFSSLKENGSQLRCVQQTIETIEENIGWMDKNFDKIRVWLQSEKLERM
# HIV Env fusion – inhibitors of HIV Env-mediated cell fusion; HeLa-JRFL Env/CEM21 cell fusion, luciferase; inhibition, % at 12.3 µM; actives 1.1% (n = 360,000); AID 651610;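 active = mean replicate inhibition score of at least 50 and every replicate individually at or above 50; inconclusive = only one of the two criteria met; inactive = mean below 50 and not all replicates reaching 50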;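 also: 0% = plate neutral controls and 100% = maraviroc near 300 nM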
# esBAF inh – SWI/SNF esBAF complex inhibition. mouse ES cells, Bmi1-luciferase knock-in reporter, 24 h; 100% = twice the neutral-well signal. reporter increase, % at 12.5 µM. actives 2% (n = 350,000). AID 602393; in the data active = activation above about 40%; inconclusive = no clear call, values can overlap the other calls;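 also: 0% = median of the plate's neutral control wells and 100% = double that signal; a rise in the Bmi1 reporter signal indicates esBAF inhibition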
# Starred values were filed as active, the others as inactive; ? = inconclusive; nt = no result shown; [ ] = remark or other dose. A selection: hits, their analogues and other compounds. The true share with any hit is near 3.5%.
SMILES,Wnt act,Cneo AK release,MITF TRPM1 HTS,ERAP1 HTS inh,HIV Env fusion,esBAF inh
COc1ccc2cc3cc(C(=O)NCCCN4CCOCC4)oc3nc2c1,nt,-1,3,nt,18,nt
CCOc1ccc(NC(=O)CN(C)C(=O)Cn2cnc3c2c(=O)n(C)c(=O)n3C)cc1OCC,0,-1,4,30*,-19,9
O=C(Cc1ccccc1)N[C@H]1C=C[C@@H](CC(=O)N2CCOCC2)O[C@@H]1CO,nt,95*,nt,-1,3[16.7 µM],-7
COc1ccc2c3c(n(C)c2c1)[C@@H](CO)N(C(=O)Cc1ccccc1)CC31CCN(C)CC1,nt,nt,nt,3,nt,nt
COC(=O)C(C)N(C(=O)c1cccc2ccccc12)c1c(C)cccc1C (centres undefined),nt,nt,-7,nt,78*,nt
Cc1cc(N2CCCC2)ccc1/C=C1\NC(=S)N(C)C1=O,54*,nt,79,nt,-182,85*
Fc1ccc2c(-c3cccc(C(F)(F)F)c3)c(-c3ccccc3)ncc2c1,-1,-2,-2,3,69*,nt
CCOCCCNC(=O)C(c1ccc(Cl)cc1)N1CCN(c2ccccc2)CC1 (centres undefined),-2,-2,nt,3,-20,-10
C[C@H](CO)N1C[C@H](C)[C@@H](CN(C)C(=O)Nc2ccc(F)cc2)OCCCC[C@H](C)Oc2ccc(NS(=O)(=O)c3cccs3)cc2C1=O,nt,3,nt,-4,-50[16.7 µM],2
COc1ccc(C(=O)Nc2cccc(OC(=O)c3ccco3)c2)cc1,28,-3,110*,-2,-78,11
CO[C@@H]1CN(C)C(=O)c2ccc(NS(=O)(=O)c3ccc(F)cc3)cc2OC[C@H](C)NC[C@H]1C,nt,-4,nt,-4,6[16.7 µM],-4
C(=N\n1cnnc1)/c1ccc(OCc2cccc3ccccc23)cc1,nt,6,36,nt,nt,nt
CCN(CC)c1ccc(C=NNc2ccc([N+](=O)[O-])cn2)cc1,48*,-1,44,-5,-179,nt
COC(=O)CN1C(=O)C2(OCCCO2)c2cc(Br)ccc21,-13,-1,-10,-2,6,3
CC1=NN(c2ccccc2)C(=O)C1N=Nc1cccc(O)c1 (centres undefined),1,3,nt,-3,-61,52*
Clc1ccc(-c2nc3ccc(Cl)cn3c2Cc2ccsc2)cc1,19,-1,nt,-1,-121,71*
OCCNCc1ccc(OCc2ccc(Cl)cc2Cl)cc1,34*,nt,24,2,-17,18
COc1ccccc1-c1cnc2c(c1)C(=O)N([C@H](C)CO)C[C@@H](C)[C@H](CN(C)C(=O)c1cccnc1)O2,nt,nt,nt,nt,8[16.7 µM],4
O=C(C[C@@H]1C=C[C@@H](NC(=O)Nc2ccc(C(F)(F)F)cc2)[C@@H](CO)O1)NCc1cc(F)cc(F)c1,nt,1,nt,-4,15[16.7 µM],1
Cc1cccc(C)c1-n1nnnc1C(c1ccnc2ccccc12)N(Cc1ccccc1)Cc1ccccc1 (centres undefined),-2,nt,nt,3,90*,nt
CCCc1nc2oc3ccccc3c(=O)c2c(=O)n1-c1ccccc1,15,1,nt,-2,-31,nt
O=C(Cc1ccccn1)N1CC(=O)N2[C@@H](CO)[C@H](c3ccc(C#CC4CCCC4)cc3)[C@@H]2C1,nt,nt,nt,32*,nt,nt
COc1ccc2oc(=Nc3ccccc3)c(-c3nc4ccccc4[nH]3)cc2c1,44*,-13,12,nt,nt,nt
C[C@@H]1CN([C@@H](C)CO)C(=O)c2cc(NC(=O)Nc3ccc4c(c3)OCO4)ccc2O[C@H]1CN(C)S(=O)(=O)c1ccccc1,nt,-2,nt,-1,-7[16.7 µM],-1
COCc1cc(=O)[nH]c(Nc2nc3ccccc3o2)n1,-6,1,5,nt,5,50*
SMILES,Wnt act,Cneo AK release,MITF TRPM1 HTS,ERAP1 HTS inh,HIV Env fusion,esBAF inh
CC(C)(C)CC(C)(C)N=C1Nc2cc(Cl)c(Cl)cc2NC12C[C@H]1CCC(=O)N3CC[C@@H](C2)[C@@H]13 (some centres undefined),-14,0,-2,0,58*,4
Clc1ccc(-c2nc3ccc(Br)cn3c2Cc2cccc(Cl)c2)cc1,13,-1,nt,-3,-116,?
COc1cccc(-c2nnc(NC(C)=O)o2)c1,-2,1,17,4,-8,-3
COc1ccc(-c2csc(-c3ccc(C(=O)O)cc3)n2)cc1,-5,nt,62,-2,-19,nt
COCCN(C[C@H]1[C@H](c2ccccc2)[C@H](CO)N1C(C)=O)C(=O)c1cccnc1,nt,10,nt,0,nt,-1
COCC(=O)N1[C@@H](C#N)[C@@H](c2ccc(C#Cc3ccccc3F)cc2)[C@@H]1CO,nt,0,nt,-2,20[16.7 µM],-8
CO[C@@H]1CN(C)C(=O)c2cc(NS(C)(=O)=O)ccc2OC[C@@H](C)N(Cc2ccccc2)C[C@H]1C,nt,-4,nt,-6,5[16.7 µM],4
O=C(NCCc1ccccc1)c1noc2c1CCCCC2,nt,-2,107*,nt,-108,50*
O=C1/C(=C/Nc2ccc3c(c2)OCO3)CCc2ccccc21,nt,-3,-14,nt,nt,nt
COc1cc(C(=O)Oc2cccc(C=O)c2)cc(OC)c1OC,nt,1,2,nt,nt,-1
Cc1nc(NC(=S)NC(=O)c2ccccc2)sc1C,1,0,57,0,-60,45*
Cc1ccc(C)c(NC(=O)c2cc(-c3ccccc3O)n[nH]2)c1,5,-2,56,-1,-39,65*
Cc1ccc(S(=O)(=O)Nc2ccc3c(c2)C(=O)N([C@@H](C)CO)C[C@H](C)[C@H](CN(C)S(=O)(=O)c2cn(C)cn2)OCCCC[C@@H](C)O3)cc1,nt,-7,nt,-2,-20[16.7 µM],-6
O=C(C[C@H]1CC[C@@H]2[C@H](COC[C@H](O)CN2S(=O)(=O)c2ccccc2)O1)NCCN1CCCC1,nt,nt,nt,-1,nt,nt
O=C(C1CCOCC1)N1C[C@@H]2[C@H](c3ccccc31)[C@H](CO)N2Cc1ccc(Cl)cc1,nt,3,nt,-1,nt,-2
C[C@@H]1CCCCO[C@H](CN(C)C(=O)c2ccccc2)[C@H](C)CN([C@@H](C)CO)C(=O)c2cc(NC(=O)c3ccccc3)ccc2O1,nt,-1,nt,4,-25[16.7 µM],nt
Cc1ccc(-c2ccc3c(c2)O[C@H](CN(C)Cc2ccccn2)[C@H](C)CN([C@H](C)CO)S3(=O)=O)cc1,nt,0,nt,-2,-1[16.7 µM],5
CCCCCCc1c(C)c2ccc(OCC(=O)N[C@@H](Cc3ccccc3)C(=O)O)cc2oc1=O,-1,0,8,32*,nt,-7
COc1ccc(CNC(=O)N(C)C[C@H]2OCc3ccccc3-c3c(n(C)c4ccccc34)C(=O)N([C@@H](C)CO)C[C@H]2C)cc1,nt,0,nt,-6,21[16.7 µM],-5
CC(C)NC(=O)N(C)C[C@@H]1Oc2c(NC(=O)C3CCCCC3)cccc2C(=O)N([C@@H](C)CO)C[C@@H]1C,nt,84*,nt,2,-17[16.7 µM],0
O=C(Nc1ccccc1)c1cc(-c2ccccc2Cl)no1,27,-11,56,nt,nt,56*
CCN1C=CC(=C2C(=O)c3ccccc3C2=O)C=C1,nt,-6,-98,nt,73*,-83
CCCCC(=O)N1C/C=C\C(c2ccc(OC)cc2)N(Cc2ccc(F)cc2)C(=O)[C@H]1Cc1ccccc1 (some centres undefined),nt,3,0,nt,nt,0
CC=Cc1ccc2n(c1=O)C[C@H]1[C@H](CO)[C@@H](C(=O)Nc3ccc(-c4ccccc4)cc3)N(CC)[C@@H]21 (mixture of isomers),nt,46,nt,2,nt,46*
CCCNC(=O)N(C)C[C@@H]1Oc2ncc(C#C[C@@H](C)O)cc2C(=O)N([C@@H](C)CO)C[C@H]1C,nt,-2,nt,0,3[16.7 µM],1
Cc1ccc2[nH]c(C)c(/C=C/c3cc[n+](C)cc3)c2c1,-4,1,-52,16,60*,9
